Each structure is given as a SMILES string. Where a name gives a salt, the structure may show the parent alone. A value given as a limit tells only on which side of the number the result lay.

As a reminder, the Ki is a measure of affinity in units of concentration, obtained from inhibition or displacement. Higher therefore signals lower affinity.

Experiment [1] concerns the target T1, Amine oxidase [flavin-containing] A (Rattus norvegicus, UniProt P21396).
T1 sequence (P21396 whole entry): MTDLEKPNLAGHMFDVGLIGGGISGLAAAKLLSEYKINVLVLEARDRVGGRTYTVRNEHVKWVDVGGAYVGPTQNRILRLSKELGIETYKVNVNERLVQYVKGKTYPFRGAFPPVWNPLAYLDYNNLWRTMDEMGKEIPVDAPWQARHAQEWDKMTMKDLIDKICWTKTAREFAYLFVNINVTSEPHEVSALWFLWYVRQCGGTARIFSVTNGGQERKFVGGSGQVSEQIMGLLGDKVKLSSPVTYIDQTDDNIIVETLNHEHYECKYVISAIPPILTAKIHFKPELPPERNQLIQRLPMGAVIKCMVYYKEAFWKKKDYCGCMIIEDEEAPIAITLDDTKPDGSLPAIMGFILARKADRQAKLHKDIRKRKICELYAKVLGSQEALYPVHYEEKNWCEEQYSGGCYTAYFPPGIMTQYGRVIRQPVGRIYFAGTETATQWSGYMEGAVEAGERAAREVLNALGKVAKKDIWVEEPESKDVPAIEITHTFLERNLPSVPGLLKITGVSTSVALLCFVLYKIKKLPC
Nature of the experiment: Inhibition of MAOA in rat brain mitochondria. In a few lines: (§1)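 Substrate is 5-HT for MAO-A and DMAPEA for MAO-B. Substrates and their metabolites are measured by HPLC with electrochemical detection. Percent inhibition is taken against enzyme treated the same way without inhibitor and plotted against −log inhibitor concentration to give IC50. Runs are at least two independent experiments, each in triplicate. Ki is from IC50 by Cheng–Prusoff, using the substrate's Km.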

Experiment [2] concerns the target T2, Amine oxidase [flavin-containing] B (Rattus norvegicus, UniProt P19643).
T2 sequence (P19643 whole entry): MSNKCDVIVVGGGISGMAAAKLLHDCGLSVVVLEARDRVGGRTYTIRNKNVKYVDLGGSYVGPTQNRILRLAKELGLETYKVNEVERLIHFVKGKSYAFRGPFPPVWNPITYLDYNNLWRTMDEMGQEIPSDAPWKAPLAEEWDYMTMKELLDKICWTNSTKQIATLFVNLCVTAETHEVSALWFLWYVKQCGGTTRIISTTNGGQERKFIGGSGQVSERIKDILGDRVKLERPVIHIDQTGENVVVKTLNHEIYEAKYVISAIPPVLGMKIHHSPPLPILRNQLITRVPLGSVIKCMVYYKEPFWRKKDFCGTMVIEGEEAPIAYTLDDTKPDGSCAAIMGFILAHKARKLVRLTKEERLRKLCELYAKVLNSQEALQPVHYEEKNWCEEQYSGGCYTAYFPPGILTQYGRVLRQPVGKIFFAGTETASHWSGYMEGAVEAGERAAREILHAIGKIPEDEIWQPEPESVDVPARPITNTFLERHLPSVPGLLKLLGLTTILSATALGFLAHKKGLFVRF
Nature of the experiment: Inhibition of MAOB in rat brain mitochondria. In a few lines:
as §1

For the compound `CCOc1ccc(CC(C)N)cc1` (stereo unspecified), the inhibition constant (Ki) in experiment [1] was 0.22 µM; in experiment [2] it was greater than 100 µM. `COc1ccc2cc(CC(C)N)ccc2c1` (stereo unspecified): the Ki in experiment [1] was found to be 0.18 µM; in experiment [2] it was 16.3 µM. As for `CCCCOc1ccc2cc(CC(C)N)ccc2c1` (stereo unspecified), the inhibitory constant (Ki) in experiment [1] was found to be 1.53 µM. Regarding `CCOc1ccc2cc(CC(C)N)ccc2c1` (stereo unspecified), the inhibition constant Ki in experiment [1] is 0.45 µM; in experiment [2], 13.6 µM. In turn, `CSc1ccc2cc(CC(C)N)ccc2c1` (stereo unspecified) yielded an inhibitory constant (Ki) in experiment [1] of 0.5 µM. In the case of `CCCOc1ccc(CC(C)N)cc1` (stereo unspecified), the inhibitory constant (Ki) in experiment [1] is 0.13 µM; in experiment [2], greater than 100 µM. For `CCCCOc1ccc2cc(CC(C)NCc3ccccc3)ccc2c1` (stereo unspecified), in that order: 14.5 µM and 22.2 µM. As for `CC(N)Cc1ccc2cc(OCc3ccccc3)ccc2c1` (stereo unspecified), the Ki in experiment [1] was found to be 3.78 µM; in experiment [2], 2.56 µM. For `CCCCOc1ccc(CC(C)N)cc1` (stereo unspecified), in that order: 0.32 µM and greater than 100 µM.

As to `CC(N)Cc1ccc(OCc2ccccc2)cc1` (stereo unspecified), the results for the Ki in experiment [1] and in experiment [2] were 3.42 µM and 0.71 µM, respectively. For `CSc1ccc(CC(C)NCc2ccc(O)cc2)cc1` (stereo unspecified), the Ki in experiment [1] and in experiment [2] was greater than 100 µM throughout. Compound `COc1ccc(CNC(C)Cc2ccc(SC)cc2)cc1` (stereo unspecified) returned an inhibition constant (Ki) in experiment [1] greater than 100 µM.

The compound `CCCCOc1ccc(CNC(C)Cc2ccc(SC)cc2)cc1` (stereo unspecified) gave a Ki in experiment [1] of 90 µM. As for `CSc1ccc(CC(C)NCc2ccccc2)cc1` (stereo unspecified), the inhibitory constant (Ki) in experiment [1] and in experiment [2] was greater than 100 µM each time. The compound `CSc1ccc(CC(C)NCc2ccc(OCc3ccccc3)cc2)cc1` (stereo unspecified) gave a Ki in experiment [1] greater than 100 µM. As for `CC(N)Cc1cccc2ccccc12` (stereo unspecified), the values for the Ki in experiment [1] and in experiment [2] were 5.63 µM and greater than 100 µM, respectively.

For the compound `CC(N)Cc1ccc2ccccc2c1` (stereo unspecified), the Ki is 0.42 µM in experiment [1] and greater than 100 µM in experiment [2]. The matching figures for `CCCOc1ccc2cc(CC(C)N)ccc2c1` (stereo unspecified): 0.68 µM and 13.5 µM. For `COc1ccc2cc(CC(C)NCc3ccccc3)ccc2c1` (stereo unspecified), in that order: 6.93 µM and 24.7 µM.

`CSc1ccc(CC(C)N)cc1` (stereo unspecified) [4-METHYLTHIOAMPHETAMINE]: in experiment [1], the Ki was 0.25 µM. In experiment [1], `CC(N)Cc1ccccc1` (stereo unspecified) [AMPHETAMINE SULFATE] gave a Ki of 12.2 µM. As for `COc1ccc(CC(C)N)cc1` (stereo unspecified) [PARA-METHOXYAMPHETAMINE], the Ki in experiment [1] worked out at 0.25 µM.

(Values after ChEMBL document CHEMBL1152788, “Naphthylisopropylamine and N-benzylamphetamine derivatives as monoamine oxidase inhibitors” (Bioorg Med Chem, 2009).)
